Format in all cases: functional
Experiment [1] has as its system Aspergillus fumigatus. Briefly: Antimicrobial activity against azole-susceptible Aspergillus fumigatus after 48 hrs by microdilution method. The procedure, abridged: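 EUCAST broth microdilution on clinical isolates, RPMI 1640 with glucose to 2%. Inoculum 2 × 105 to 5 × 10^5 CFU/ml, counted as spores in a hematocytometer. MIC read at 48 h as the lowest concentration giving complete inhibition of visual growth. Strains with itraconazole MIC ≤1 mg/liter tested once, some at least twice. Values summarised as geometric means; QC strain ATCC 204305 run alongside.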
In general terms: Broth dilution looks for growth in wells or tubes with falling amounts of substance.

Experiment [2] deals with Aspergillus fumigatus. Nature of the experiment: Antimicrobial activity against azole-resistant Aspergillus fumigatus harboring G54V, G54E, G54R and G54W mutation in cyp51A gene after 48 hrs by microdilution method. In short, it runs like this:
(§1)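 EUCAST broth microdilution in RPMI 1640 supplemented to 2% glucose. Inoculum 2 × 105 to 5 × 10^5 CFU/ml, spores counted in a hematocytometer. MIC read at 48 h as the concentration giving complete inhibition of visual growth. Strains with itraconazole MICs of ≥8 mg/liter were tested at least twice on different days (2 to 11 times). Values are geometric means of MICs. QC strain ATCC 204305 was included.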

The test system of experiment [3] is Aspergillus fumigatus. Nature of the experiment: Antimicrobial activity against azole-resistant Aspergillus fumigatus harboring M220V, M220K, M220T and M220I mutation in cyp51A gene after 48 hrs by microdilution method. In short, it runs like this: as §1
Experiment [4] has as its system Aspergillus fumigatus. Briefly: Antimicrobial activity against azole-resistant Aspergillus fumigatus harboring Tandem repeat-L98H (TR) mutation in cyp51A gene after 48 hrs by microdilution method. The procedure, abridged: as §1

Converted amounts (≈) assume the structure as drawn.

Turning to `C[C@@H](c1nc(-c2ccc(C#N)cc2)cs1)[C@](O)(Cn1cncn1)c1ccc(F)cc1F` [RAVUCONAZOLE], the MIC (in general, the lowest concentration found to suppress growth) against Aspergillus fumigatus [1] is 0.6 µg/mL (≈ 1.37 µM); in the experiment on Aspergillus fumigatus [2], 0.32 µg/mL (≈ 0.731 µM); in the experiment on Aspergillus fumigatus [3] it was 1.85 µg/mL (≈ 4.23 µM); in the experiment on Aspergillus fumigatus [4], 6.8 µg/mL (≈ 15.5 µM). Besides, in the experiment with Aspergillus fumigatus [1], the MIC90 (in general, the lowest concentration that inhibits either 90% of growth or 90% of the strains tested, depending on the study) came to 1 µg/mL (≈ 2.29 µM).
As to `C[C@@H](c1ncncc1F)[C@](O)(Cn1cncn1)c1ccc(F)cc1F` [VORICONAZOLE], the MIC in the experiment on Aspergillus fumigatus [1] came out at 0.53 µg/mL (≈ 1.52 µM); in the experiment on Aspergillus fumigatus [2], 0.42 µg/mL (≈ 1.2 µM); against Aspergillus fumigatus [3] it was 1 µg/mL (≈ 2.86 µM); with Aspergillus fumigatus [4] it was 3.7 µg/mL (≈ 10.6 µM). Besides, in the experiment on Aspergillus fumigatus [1], the MIC90 was determined as 1 µg/mL (≈ 2.86 µM).
For `CCC(C)n1ncn(-c2ccc(N3CCN(c4ccc(OCC5COC(Cn6cncn6)(c6ccc(Cl)cc6Cl)O5)cc4)CC3)cc2)c1=O` (stereo not given) [ITRACONAZOLE], the minimal inhibitory concentration (MIC) with Aspergillus fumigatus [1] was 0.32 µg/mL (≈ 0.453 µM); in the experiment on Aspergillus fumigatus [2] it was 16 µg/mL (≈ 22.7 µM); against Aspergillus fumigatus [3] it was 16 µg/mL (≈ 22.7 µM); in the experiment with Aspergillus fumigatus [4], 16 µg/mL (≈ 22.7 µM). The same compound had an MIC90 in the experiment with Aspergillus fumigatus [1] of 0.5 µg/mL (≈ 0.709 µM).
In the case of `CC[C@@H]([C@H](C)O)n1ncn(-c2ccc(N3CCN(c4ccc(OC[C@@H]5CO[C@@](Cn6cncn6)(c6ccc(F)cc6F)C5)cc4)CC3)cc2)c1=O` [POSACONAZOLE], the minimum inhibitory concentration (MIC) with Aspergillus fumigatus [1] came to 0.08 µg/mL (≈ 0.114 µM); against Aspergillus fumigatus [2], 1.6 µg/mL (≈ 2.28 µM); with Aspergillus fumigatus [3], 0.65 µg/mL (≈ 0.928 µM); with Aspergillus fumigatus [4], 0.68 µg/mL (≈ 0.97 µM). The MIC90 with Aspergillus fumigatus [1] was 0.125 µg/mL (≈ 0.178 µM).
